# Measured values reported in PubChem BioAssay.
# Activity calls are given as the source filed them.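 Rule for the calls, unless noted: active = GFP response above 150% of the DMSO level; inconclusive = fewer than 70 events counted for a yeast strain; inactive = the rest.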
# Tests used:
# [1] = hit retest on RPL19A-GFP reporter strain – cell-based, S. cerevisiae, flow cytometry, cherry picks, mother/daughter gates, confirmation (AID 2270;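 active = GFP response below 50% of the DMSO control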); settings: 3 h, at 10 µM, stronger effect = lower value, 100 = same GFP as DMSO wells
# [2] = yeast TOR pathway reporter LAP4-GFP change – cell-based, cherry picks, flow cytometry, mother/daughter gates, confirmation (AID 2271;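 active = GFP response above 150% of the DMSO control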;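 note: ratio of sample to DMSO plate mean so 100% equals DMSO level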); settings: S. cerevisiae LAP4-GFP strain, 3 h, at 10 µM, stronger effect = higher value, 100 means same as DMSO control
# Procedure, shortened: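 System – GFP-fusion yeast strain · Amount – 0.2 OD600 cells · Buffer or medium – SC growth medium · Dosing – single test-compound dose, 10 µM final · Schedule – 3 h treatment at 30 °C with rotation · Detection – GFP by flow cytometry · Read-out – per-gate (all, mother, daughter) GFP response vs DMSO · Benchmarks – positive rapamycin (400 ng/mL), negative DMSO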
# [3] = TOR pathway reporter MEP2-GFP, retest of hits – S. cerevisiae, flow cytometry GFP, cherry picks, confirmation (AID 2272;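 active = GFP response above 150% of the DMSO control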;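 note: ratio of well signal to plate DMSO mean so 100% equals DMSO level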); settings: S. cerevisiae MEP2-GFP strain, 3 h, at 10 µM, stronger effect = higher value
# [4] = yeast AGP1-GFP fluorescence change, single-dose – cell-based, flow cytometry, S. cerevisiae, cherry picks, confirmation (AID 2273);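 note: median GFP channel fluorescence over the whole cell population gate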; settings: S. cerevisiae AGP1-GFP strain, 3 h, at 10 µM
# [5] = TOR pathway CIT2 reporter hit retest – S. cerevisiae, GFP fusion, cherry picks, mother/daughter gates, confirmation (AID 2274); settings: S. cerevisiae CIT2-GFP strain, flow cytometry, 3 h, at 10 µM, stronger effect = higher value
# [6] = measured here: daughter cell gate
# [7] = measured here: mother cell gate
# [8] = measured here: daughter cell gate response
# [9] = measured here: mother cell gate response
SMILES,GFP response vs DMSO [1],"GFP response vs DMSO [1, 6] [%]","GFP response vs DMSO [1, 7] [%]",GFP response relative to DMSO [2],"GFP response relative to DMSO [2, 8] [%]","GFP response relative to DMSO [2, 9] [%]",GFP response vs DMSO [3],"GFP response, % of DMSO [4]","GFP response, % of DMSO [5]","GFP response, % of DMSO [5, 6] [%]","GFP response, % of DMSO [5, 7] [%]"
Cc1cc(N=Nc2ccccc2C(=O)O)c(C)c(C)c1O,99.8% (inactive),99.4,99.3,108% (inactive),109,108,114% (inactive),98.4% (inactive),126% (inactive),129,125
COc1ccccc1NC(=O)c1ccc([N+](=O)[O-])o1,102% (inactive),102,101,120% (inactive),115,122,102% (inactive),99.3% (inactive),107% (inactive),108,106
Nc1ccc(C(=O)N/N=C/c2ccccc2)cc1,105% (inactive),102,106,102% (inactive),99.1,102,101% (inactive),108% (inactive),100% (inactive),101,99.3
COc1cc(/C=C2\N=C(C)OC2=O)cc(Cl)c1OC(C)=O,107% (inactive),109,102,117% (inactive),115,118,105% (inactive),99.8% (inactive),108% (inactive),112,103
CCOC(=O)CSC1=NC(=O)/C(=C/c2ccc(Br)cc2)S1,96.3% (inactive),86.3,92.8,161% (active),136,170,98.8% (inactive),103% (inactive),83.5% (inactive),77.8,79.8
COc1ccc(S(=O)(=O)NCC(=O)N(CC(=O)NCc2ccco2)Cc2ccc(F)cc2)cc1,100% (inactive),98.8,101,99.5% (inactive),99.1,100,99% (inactive),103% (inactive),103% (inactive),105,101
CCCOc1ccc(C(=O)NNC(=S)NC(=O)CC)cc1,126% (inactive),103,117,181% (active),120,169,139% (inactive),130% (inactive),132% (inactive),121,117
CN(c1ccccc1)S(=O)(=O)c1ccc(C(=O)Nc2nnc(-c3ccc(F)cc3)o2)cc1,99.1% (inactive),102,98.6,122% (inactive),128,120,149% (inactive),106% (inactive),131% (inactive),133,128
O=C(Nc1ccc(NC(=O)c2cc3ccccc3o2)cc1)c1ccco1,100% (inactive),97.6,101,97% (inactive),95.9,97.3,101% (inactive),106% (inactive),98.8% (inactive),99.2,98.1
COc1cc(NC(=O)c2ccc(C)cc2C)ccc1NC(=O)c1cc2ccccc2o1,97.1% (inactive),95.9,94.4,97.7% (inactive),97.5,95.4,106% (inactive),105% (inactive),97.2% (inactive),101,97.1
O=c1[nH]c2c(=O)[nH]cnc2nc1-c1ccccc1,103% (inactive),94.9,96.3,97% (inactive),95.9,88.8,101% (inactive),98.2% (inactive),97.3% (inactive),86.6,89.5
CCOC(=O)c1ccc2nc(Nc3nc4ccc(F)cc4s3)sc2c1,99.6% (inactive),98.1,99.3,101% (inactive),97.5,102,101% (inactive),105% (inactive),103% (inactive),103,103
Oc1c(Br)cc(Br)cc1C=NCc1ccccc1,101% (inactive),91.3,101,135% (inactive),105,137,112% (inactive),99.7% (inactive),104% (inactive),108,92.1
COc1ccc(S(=O)(=O)N2Cc3ccccc3CC2C(=O)O)cc1OC (stereo unspecified),97% (inactive),97,97.1,98.8% (inactive),96.5,98.5,104% (inactive),102% (inactive),99.3% (inactive),100,99.1
O=S(=O)(c1ccccc1)N1N=C(c2cccs2)CC1c1ccc(F)cc1 (stereo unspecified),99.7% (inactive),97.8,100,97.4% (inactive),94.1,101,100% (inactive),104% (inactive),97.8% (inactive),96.5,98.7
Cc1ccc(C(C[N+](=O)[O-])Sc2ccc(N)cc2)cc1 (stereo unspecified),95.6% (inactive),98.4,94.8,135% (inactive),133,140,109% (inactive),89.6% (inactive),98.3% (inactive),103,95
COc1cc(C(O)P(=O)(OCC(C)C)OCC(C)C)cc(OC)c1OC (stereo unspecified),99.5% (inactive),99.8,99.7,100% (inactive),102,98.5,104% (inactive),100% (inactive),101% (inactive),100,99.1
COc1cc(NC(=O)c2cccs2)ccc1NC(=O)c1cc2ccccc2o1,97% (inactive),96.9,98.7,96.7% (inactive),99.2,95.1,100% (inactive),99.9% (inactive),101% (inactive),101,101
COc1cc(NC(=O)c2ccccc2)ccc1NC(=O)c1cc2ccccc2o1,98.7% (inactive),98.7,97.8,94.1% (inactive),97.5,92.3,103% (inactive),101% (inactive),100% (inactive),95.8,100
CCOc1ccc(N2C(=O)C(Cl)=C(Nc3ccccc3O)C2=O)cc1,97.4% (inactive),98,98.1,103% (inactive),99.3,105,104% (inactive),96.7% (inactive),97.8% (inactive),100,95.6
Cc1cc(Cl)ccc1N=c1ssnc1Cl,92.2% (inactive),94.2,86.5,133% (inactive),114,145,109% (inactive),97.3% (inactive),102% (inactive),103,101
O=C(O)Cc1csc(-c2cccc(Oc3ccccc3)c2)n1,100% (inactive),97.8,101,105% (inactive),98.7,106,100% (inactive),95.4% (inactive),93.9% (inactive),93.2,93.4
CCOc1ccc(CNC(=O)CCC(=O)N2Cc3cccc(OC)c3Oc3ncccc32)cc1,98.2% (inactive),98.6,99.8,97.9% (inactive),99.2,96.1,100% (inactive),96.6% (inactive),101% (inactive),101,99.7
COc1ccccc1C1CC(c2c(-c3ccccc3)c3cc(Cl)ccc3[nH]c2=O)=NN1S(C)(=O)=O (stereo unspecified),97.6% (inactive),98.9,97.4,106% (inactive),107,105,119% (inactive),96.4% (inactive),113% (inactive),112,112
CCOC(=O)/C(=N\NC(=O)c1ccccc1)c1ccccc1,97.2% (inactive),95.7,98.1,107% (inactive),105,106,104% (inactive),96.5% (inactive),101% (inactive),100,99.1
CCOc1ccc(N2C(=O)CC(Sc3ncccn3)C2=O)cc1 (stereo unspecified),98.2% (inactive),98.4,99.2,97.9% (inactive),97.6,98.3,100% (inactive),101% (inactive),104% (inactive),105,104
